The source made the active and inactive calls. No cut-off for these calls is given here.
Tests used:
Canis familiaris [1] = test: Plasma clearance in Beagle dog at 1 mg/kg, po and 0.5 mg/kg, iv; format: ADME, organism-based, Canis lupus familiaris; details: in vivo
Summary of the method: (§1)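 Single-dose PK at 1.0 mpk po and 0.5 mpk iv. Plasma compound levels measured.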

[2] = Plasma concentration in femoral artery cannulated Lewis rat at 3 mg/kg, po after 4 hrs; format: ADME, organism-based; parameters: dose 3 mg/kg, route oral
Summary of the method: (§2)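 Femoral artery cannulated Lewis rats (n = 3) got a single 3 mpk oral dose. Compound plasma concentration (nM) was measured serially over time up to 72 h postdose. Peripheral blood lymphocyte counts were taken in parallel at the same time points. The same animals were later given a second 3 mpk oral dose.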

[3] = Volume of distribution at steady state in rat at 2 mg/kg, po and 1 mg/kg, iv; format: ADME, organism-based; details: in vivo, read-out: Vdss
Rattus norvegicus [4] = test: Decrease in peripheral blood lymphocytes in Lewis rat at 3 mg/kg, po after 24 relative to hrs control; format: functional; parameters: scale not given: the % may be the effect or the level left
Summary of the method: (§3)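 Rat oral dose-titration at 1–30 mpk po. Peripheral blood lymphocyte counts and plasma compound concentrations determined 24 h postdose.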

Canis familiaris [5] = test: Maximal decrease in peripheral blood lymphocyte in Beagle dog at 1 mg/kg, po after 24 hrs; format: functional, organism-based; parameters: dose 1 mg/kg; details: Canis lupus familiaris
Summary of the method: (§4)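 Complete blood counts run alongside plasma concentrations after a single 1.0 mpk oral dose in beagle dog or rhesus monkey. Lymphocyte counts followed over time, with PBL lowering assessed at 24 h postdose.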

Rhesus monkey = test: Maximal decrease in peripheral blood lymphocyte in rhesus monkey at 1 mg/kg, po after 24 hrs; format: functional, organism-based; parameters: dose 1 mg/kg; details: Macaca mulatta; summary of the method: as §4
Rattus norvegicus [6] = test: Decrease in peripheral blood lymphocyte counts in femoral artery cannulated Lewis rat at 3 mg/kg, po after 4 hrs; format: functional
Summary of the method: (§5)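 Femoral artery cannulated Lewis rats (n = 3) given a single 3 mpk oral dose. PBL counts and plasma compound concentration sampled over time up to 72 h postdose. A repeat 3 mpk po challenge was given to the same animals.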

Rattus norvegicus [7] = test: Decrease in peripheral blood lymphocyte counts in femoral artery cannulated Lewis rat at 3 mg/kg, po after 0.5 hrs; format: functional; summary of the method: as §5
[8] = Plasma concentration in femoral artery cannulated Lewis rat at 3 mg/kg, po after 1 hr; format: ADME, organism-based; parameters: dose 3 mg/kg, route oral; summary of the method: as §2
[9] = Cmax in rhesus monkey at 1 mg/kg, po and 0.5 mg/kg, iv; format: ADME, organism-based, Macaca mulatta; details: in vivo; summary of the method: as §1
[10] = Plasma concentration in Lewis rat at 30 mg/kg, po after 24 hrs; format: ADME, organism-based; parameters: dose 30 mg/kg, route oral; summary of the method: as §3
[11] = Volume of distribution at steady state in rhesus monkey at 1 mg/kg, po and 0.5 mg/kg, iv; format: ADME, organism-based, Macaca mulatta; details: in vivo, read-out: Vdss
[12] = Half life in rat at 2 mg/kg, po and 1 mg/kg, iv; format: ADME, organism-based; details: in vivo
Summary of the method: (§6)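 Rat PK at 2.0 mpk po and 1.0 mpk iv. Plasma compound levels measured.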

[13] = Plasma clearance in rat at 2 mg/kg, po and 1 mg/kg, iv; format: ADME, organism-based; summary of the method: as §6
[14] = Plasma concentration in Lewis rat at 1 mg/kg, po after 24 hrs; format: ADME, organism-based; parameters: dose 1 mg/kg, route oral; summary of the method: as §3
[15] = Plasma concentration in femoral artery cannulated Lewis rat at 3 mg/kg, po after 8 hrs; format: ADME, organism-based; parameters: dose 3 mg/kg, route oral; summary of the method: as §2
[16] = Half life in Beagle dog at 1 mg/kg, po and 0.5 mg/kg, iv; details: in vivo
Rattus norvegicus [17] = test: Decrease in peripheral blood lymphocytes in Lewis rat at 30 mg/kg, po after 24 hrs relative to control; format: functional; parameters: scale not given: the % may be the effect or the level left; summary of the method: as §3
[18] = Plasma clearance in rhesus monkey at 1 mg/kg, po and 0.5 mg/kg, iv; format: ADME, organism-based, Macaca mulatta; summary of the method: as §1
Rattus norvegicus [19] = test: Decrease in peripheral blood lymphocyts in Lewis rat at 10 mg/kg, po after 24 hrs relative to control; format: functional; parameters: scale not given: the % may be the effect or the level left; summary of the method: as §3
Rattus norvegicus [20] = test: Decrease in peripheral blood lymphocyte counts in femoral artery cannulated Lewis rat at 3 mg/kg, po after 32 hrs; format: functional; summary of the method: as §5
[21] = Bioavailability in rat at 2 mg/kg, po and 1 mg/kg, iv; format: ADME, organism-based; details: in vivo; summary of the method: as §6
[22] = Plasma concentration in femoral artery cannulated Lewis rat at 3 mg/kg, po after 24 hrs; format: ADME, organism-based; parameters: dose 3 mg/kg, route oral; summary of the method: as §2
[23] = Bioavailability in rhesus monkey at 1 mg/kg, po and 0.5 mg/kg, iv; format: ADME, organism-based, Macaca mulatta; details: in vivo; summary of the method: as §1
[24] = Cmax in rat at 2 mg/kg, po and 1 mg/kg, iv; format: ADME, organism-based; details: in vivo; summary of the method: as §6
Rattus norvegicus [25] = test: Decrease in peripheral blood lymphocytes in Lewis rat at 1 mg/kg, po after 24 hrs relative to control; format: functional; parameters: scale not given: the % may be the effect or the level left; summary of the method: as §3
[26] = Plasma concentration in femoral artery cannulated Lewis rat at 3 mg/kg, po after 12 hrs; format: ADME, organism-based; parameters: dose 3 mg/kg, route oral; summary of the method: as §2

## O=C(O)C1CN(Cc2ccc(OCc3cc(-c4ccccc4)c(C(F)(F)F)s3)cc2)C1
Canis familiaris [1]
  clearance: 2.2 mL/min/kg
[2]
  concentration at 4 h: 320 nM
[3]
  Vd: 10 L/kg
Rattus norvegicus [4]
  Activity: 78%
Canis familiaris [5]
  Activity: Active
Rhesus monkey
  Activity: Active
Rattus norvegicus [6]
  Activity: 1130 µL⁻¹
Rattus norvegicus [7]
  Activity: 4200 µL⁻¹
[8]
  concentration at 1 h: 270 nM
[9]
  Cmax: 1800 nM
[10]
  concentration at 24 h: 1400 nM
[11]
  Vd: 1.4 L/kg
[12]
  half-life: 6.7 h
[13]
  clearance: 12.3 mL/min/kg
[14]
  concentration at 24 h: 22 nM
[15]
  concentration at 8 h: 310 nM
[16]
  half-life: 9.7 h
Rattus norvegicus [17]
  Activity: 79%
[18]
  clearance: 1.5 mL/min/kg
Rattus norvegicus [19]
  Activity: 78%
Rattus norvegicus [20]
  Activity: 1800 µL⁻¹
[21]
  bioavailability: 79%
[22]
  concentration at 24 h: 120 nM
[23]
  bioavailability: 76%
[24]
  Cmax: 300 nM
Rattus norvegicus [25]
  Activity: 68%
[26]
  concentration at 12 h: 280 nM

From ChEMBL document CHEMBL1149292, “A rational utilization of high-throughput screening affords selective, orally bioavailable 1-benzyl-3-carboxyazetidine sphingosine-1-phosphate-1 receptor agonists” (J Med Chem, 2004)
